Laboratory results reported in ChEMBL document CHEMBL4229344 (Eur J Med Chem, 2018).
Activity calls are given as the source filed them. The rule behind the calls is not given here.

How the values were obtained:
[1] = molecular target: Hepatocyte growth factor receptor (Homo sapiens) (UniProt P08581); assay: Binding affinity to wild-type human partial length MET (D1010 to S1367 residues) expressed in bacterial expression system assessed as residual binding level at 1 uM by Kinomescan method relative to control
[2] = molecular target: Death-associated protein kinase 1 (Homo sapiens) (UniProt P53355); assay: Binding affinity to wild-type human partial length DAPK1 (M1 to F296 residues) expressed in bacterial expression system assessed as residual binding level at 1 uM by Kinomescan method relative to control
[3] = molecular target: Tyrosine-protein kinase Srms (Homo sapiens) (UniProt Q9H3Y6); assay: Binding affinity to wild-type human partial length SRMS (L208 to P488 residues) expressed in mammalian expression system assessed as residual binding level at 1 uM by Kinomescan method relative to control
[4] = tested on: Mast/stem cell growth factor receptor Kit (Homo sapiens), P10721 [A829P]; assay: Binding affinity to human partial length KIT A829P mutant (I571 to D952 residues) expressed in mammalian expression system assessed as residual binding level at 1 uM by Kinomescan method relative to control
Summary of the method: (§1)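 Kinome-wide single-concentration binding screen (KINOMEscan) at 1 μM against a panel of 468 purified kinases and mutants. Read-out is relative binding of each kinase compared with control. Selectivity across the panel was summarised as an S(10) score.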

[5] = molecular target: Serine/threonine-protein kinase TBK1 (Homo sapiens) (UniProt Q9UHD2); assay: Binding affinity to wild-type human full length TBK1 (M1 to L729 residues) expressed in mammalian expression system assessed as residual binding level at 1 uM by Kinomescan method relative to control
Summary of the method: (§2)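 Single-concentration KINOMEscan (DiscoverX) binding screen at 1 μM against a panel of 468 purified kinases and mutants. The read-out is binding relative to control.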

[6] = molecular target: Mitogen-activated protein kinase kinase kinase kinase 4 (Homo sapiens) (UniProt O95819); assay: Binding affinity to wild-type human partial length MAP4K4 (M1 to R310 residues) expressed in bacterial expression system assessed as residual binding level at 1 uM by Kinomescan method relative to control
Summary of the method: (§3)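 Kinome-wide competition binding screen against a panel of 468 purified kinases/mutants, with the test compound at a single concentration of 1 μM. Read-out is the relative binding activity of each kinase in the presence of compound.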

[7] = molecular target: Myosin-IIIb (Homo sapiens) (UniProt Q8WXR4); assay: Binding affinity to wild-type human partial length MYO3B (M1 to D357 residues) expressed in bacterial expression system assessed as residual binding level at 1 uM by Kinomescan method relative to control
EOL1 = assay: Cell cycle arrest in human EOL-1 cells assessed as accumulation at G0/G1 phase at 0.01 to 0.3 uM after 12 hrs by propidium iodide/RNase staining-based flow cytometric analysis; assay type: functional
Summary of the method: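 Cells treated with compound or DMSO for the stated periods, fixed overnight in 70% cold ethanol at −20 °C, stained with PI/RNase buffer, then analysed by flow cytometry for cell-cycle distribution. For NCI-H1703 stimulation, PDGF AA was used at 100 ng/mL.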

[8] = molecular target: Dual specificity mitogen-activated protein kinase kinase 4 (Homo sapiens) (UniProt P45985); assay: Binding affinity to wild-type human partial length MEK4 (S84 to D399 residues) expressed in mammalian expression system assessed as residual binding level at 1 uM by Kinomescan method relative to control
[9] = molecular target: Cytoplasmic tyrosine-protein kinase BMX (Homo sapiens) (UniProt P51813); assay: Binding affinity to wild-type human full length BMX (M1 to H675 residues) expressed in bacterial expression system assessed as residual binding level at 1 uM by Kinomescan method relative to control
Summary of the method: (§4)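 Single-concentration (1 μM) competition-binding screen run by KINOMEscan against a panel of 468 purified kinases and mutants. The read-out is the relative binding activity of the test compound to each kinase.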

[10] = molecular target: Aurora kinase C (Homo sapiens) (UniProt Q9UQB9); assay: Binding affinity to wild-type human full length AURKC (M1 to S275 residues) expressed in bacterial expression system assessed as residual binding level at 1 uM by Kinomescan method relative to control; summary of the method: as §4
[11] = molecular target: Protein kinase C iota type (Homo sapiens) (UniProt P41743); assay: Binding affinity to wild-type human partial length PRKCI (H215 to V587 residues) expressed in mammalian expression system assessed as residual binding level at 1 uM by Kinomescan method relative to control
[12] = tested on: Phosphatidylinositol 4,5-bisphosphate 3-kinase catalytic subunit alpha isoform (Homo sapiens), P42336 [C420R]; assay: Binding affinity to human partial length PIK3CA C420R mutant (R108 to N1068 residues) expressed in mammalian expression system assessed as residual binding level at 1 uM by Kinomescan method relative to control; summary of the method: as §1
[13] = molecular target: Tyrosine-protein kinase ABL1 (Homo sapiens, UniProt P00519); assay: Binding affinity to wild-type human non-phosphorylated ABL1 (S229 to K512 residues) expressed in mammalian expression system assessed as residual binding level at 1 uM by Kinomescan method relative to control; summary of the method: as §2
[14] = molecular target: Cyclin-G-associated kinase (Homo sapiens) (UniProt O14976); assay: Binding affinity to wild-type human partial length GAK (G13 to Y338 residues) expressed in bacterial expression system assessed as residual binding level at 1 uM by Kinomescan method relative to control; summary of the method: as §3
[15] = molecular target: Serine/threonine-protein kinase 35 (Homo sapiens) (UniProt Q8TDR2); assay: Binding affinity to wild-type human partial length STK35 (G182 to A534 residues) expressed in bacterial expression system assessed as residual binding level at 1 uM by Kinomescan method relative to control
[16] = molecular target: Activin receptor type-2B (Homo sapiens) (UniProt Q13705); assay: Binding affinity to wild-type human ACVR2B (H169 to D504 residues) expressed in bacterial expression system assessed as residual binding level at 1 uM by Kinomescan method relative to control
Summary of the method: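 KINOMEscan competition binding against 468 purified kinases/mutants, test compound at 1 µM; residual binding relative to control.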

[17] = molecular target: SRSF protein kinase 2 (Homo sapiens) (UniProt P78362); assay: Binding affinity to wild-type human full length SRPK2 (M1 to S686 residues) expressed in bacterial expression system assessed as residual binding level at 1 uM by Kinomescan method relative to control; summary of the method: as §2
[18] = molecular target: Myosin light chain kinase (Homo sapiens) (UniProt Q32MK0); assay: Binding affinity to wild-type human partial length MLCK (D488 to K800 residues) expressed in bacterial expression system assessed as residual binding level at 1 uM by Kinomescan method relative to control; summary of the method: as §3
[19] = molecular target: Activated CDC42 kinase 1 (Homo sapiens) (UniProt Q07912); assay: Binding affinity to wild-type human partial length TNK2 (S159 to D474 residues) expressed in bacterial expression system assessed as residual binding level at 1 uM by Kinomescan method relative to control
[20] = molecular target: Tyrosine-protein kinase JAK1 (Homo sapiens) (UniProt P23458); assay: Binding affinity to wild-type human partial length JAK1 JH2 pseudokinase domain (R537 to D855 residues) expressed in mammalian expression system assessed as residual binding level at 1 uM by Kinomescan method relative to control

Chain of Tyrosine-protein kinase ABL1 (P00519 whole entry, the tested form may be a part): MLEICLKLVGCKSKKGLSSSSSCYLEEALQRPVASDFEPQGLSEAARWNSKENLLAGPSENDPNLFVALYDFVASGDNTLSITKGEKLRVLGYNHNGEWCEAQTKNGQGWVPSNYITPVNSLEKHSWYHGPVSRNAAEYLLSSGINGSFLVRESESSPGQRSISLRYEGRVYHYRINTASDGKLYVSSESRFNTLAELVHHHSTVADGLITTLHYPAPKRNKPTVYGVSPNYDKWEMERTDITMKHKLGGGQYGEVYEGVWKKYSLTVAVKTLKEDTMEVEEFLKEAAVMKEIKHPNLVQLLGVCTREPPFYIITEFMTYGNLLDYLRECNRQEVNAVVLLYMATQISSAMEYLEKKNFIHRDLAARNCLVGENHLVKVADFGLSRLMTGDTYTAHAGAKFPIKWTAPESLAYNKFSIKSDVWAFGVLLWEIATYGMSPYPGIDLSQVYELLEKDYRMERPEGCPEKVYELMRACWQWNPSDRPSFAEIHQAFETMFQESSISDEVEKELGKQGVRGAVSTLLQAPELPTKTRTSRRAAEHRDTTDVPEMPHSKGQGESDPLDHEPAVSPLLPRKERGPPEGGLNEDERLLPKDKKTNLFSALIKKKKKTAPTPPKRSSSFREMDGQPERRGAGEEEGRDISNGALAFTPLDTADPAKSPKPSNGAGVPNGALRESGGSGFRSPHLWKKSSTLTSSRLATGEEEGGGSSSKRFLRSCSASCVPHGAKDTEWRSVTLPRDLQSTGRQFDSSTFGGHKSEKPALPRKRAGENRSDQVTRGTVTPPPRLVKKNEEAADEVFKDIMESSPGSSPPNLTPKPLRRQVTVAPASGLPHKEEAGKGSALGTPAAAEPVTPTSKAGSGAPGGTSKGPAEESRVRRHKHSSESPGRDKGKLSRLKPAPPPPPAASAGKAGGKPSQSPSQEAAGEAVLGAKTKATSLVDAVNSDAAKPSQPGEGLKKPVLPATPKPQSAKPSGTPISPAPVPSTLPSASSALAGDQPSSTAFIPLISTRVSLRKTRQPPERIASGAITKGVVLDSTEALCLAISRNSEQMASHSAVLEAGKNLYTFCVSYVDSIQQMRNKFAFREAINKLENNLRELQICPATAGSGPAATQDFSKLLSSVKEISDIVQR
Chain of SRSF protein kinase 2 (Homo sapiens) (P78362 whole entry, looked up, the tested form may be a part): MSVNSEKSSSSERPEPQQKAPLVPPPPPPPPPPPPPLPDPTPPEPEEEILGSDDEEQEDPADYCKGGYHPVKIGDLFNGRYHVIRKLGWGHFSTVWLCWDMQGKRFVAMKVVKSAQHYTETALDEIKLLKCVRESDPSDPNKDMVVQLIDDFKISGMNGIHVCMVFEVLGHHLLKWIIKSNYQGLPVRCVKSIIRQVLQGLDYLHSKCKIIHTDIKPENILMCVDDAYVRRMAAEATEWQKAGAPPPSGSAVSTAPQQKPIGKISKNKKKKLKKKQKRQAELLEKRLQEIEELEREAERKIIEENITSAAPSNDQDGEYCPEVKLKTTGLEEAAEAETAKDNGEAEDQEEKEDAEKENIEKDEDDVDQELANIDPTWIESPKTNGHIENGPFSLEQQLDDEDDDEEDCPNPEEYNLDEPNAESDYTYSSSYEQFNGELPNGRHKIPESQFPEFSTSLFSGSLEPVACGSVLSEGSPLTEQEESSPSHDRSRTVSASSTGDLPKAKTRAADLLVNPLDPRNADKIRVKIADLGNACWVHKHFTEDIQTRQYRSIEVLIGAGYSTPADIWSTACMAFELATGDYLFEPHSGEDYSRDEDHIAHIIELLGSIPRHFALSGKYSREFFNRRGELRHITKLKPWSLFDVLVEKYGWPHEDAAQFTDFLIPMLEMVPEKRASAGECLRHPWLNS
Chain of Cytoplasmic tyrosine-protein kinase BMX (Homo sapiens) (P51813 whole entry, the tested form may be a part): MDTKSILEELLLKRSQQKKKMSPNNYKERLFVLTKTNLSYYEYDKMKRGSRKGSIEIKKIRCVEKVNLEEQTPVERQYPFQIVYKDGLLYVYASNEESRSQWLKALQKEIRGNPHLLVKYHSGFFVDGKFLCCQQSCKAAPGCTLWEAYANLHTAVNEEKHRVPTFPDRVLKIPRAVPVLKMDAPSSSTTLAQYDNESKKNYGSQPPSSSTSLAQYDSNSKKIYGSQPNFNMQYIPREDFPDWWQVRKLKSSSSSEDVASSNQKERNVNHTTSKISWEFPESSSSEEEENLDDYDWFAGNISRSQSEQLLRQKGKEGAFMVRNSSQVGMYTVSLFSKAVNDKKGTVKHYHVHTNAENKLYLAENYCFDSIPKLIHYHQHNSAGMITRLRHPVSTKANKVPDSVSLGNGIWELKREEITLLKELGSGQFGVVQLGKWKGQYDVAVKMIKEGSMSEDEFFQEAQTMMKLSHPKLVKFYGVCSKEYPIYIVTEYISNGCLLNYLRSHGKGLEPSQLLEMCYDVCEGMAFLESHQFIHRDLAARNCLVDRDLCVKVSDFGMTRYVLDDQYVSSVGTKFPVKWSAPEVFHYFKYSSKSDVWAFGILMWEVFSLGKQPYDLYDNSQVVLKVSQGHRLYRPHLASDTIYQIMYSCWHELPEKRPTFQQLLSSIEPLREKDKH
Chain of Aurora kinase C (Homo sapiens) (Q9UQB9 whole entry, the tested form may be a part): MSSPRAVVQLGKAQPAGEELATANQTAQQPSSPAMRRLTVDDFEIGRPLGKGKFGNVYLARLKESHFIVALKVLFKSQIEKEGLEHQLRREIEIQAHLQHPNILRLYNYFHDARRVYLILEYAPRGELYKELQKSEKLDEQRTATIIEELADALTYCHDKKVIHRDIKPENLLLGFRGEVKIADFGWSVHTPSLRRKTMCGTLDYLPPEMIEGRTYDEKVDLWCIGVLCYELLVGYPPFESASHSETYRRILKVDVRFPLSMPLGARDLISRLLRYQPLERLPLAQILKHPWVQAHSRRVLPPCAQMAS
Chain of Protein kinase C iota type (Homo sapiens) (P41743 whole entry, the tested form may be a part, canonical isoform): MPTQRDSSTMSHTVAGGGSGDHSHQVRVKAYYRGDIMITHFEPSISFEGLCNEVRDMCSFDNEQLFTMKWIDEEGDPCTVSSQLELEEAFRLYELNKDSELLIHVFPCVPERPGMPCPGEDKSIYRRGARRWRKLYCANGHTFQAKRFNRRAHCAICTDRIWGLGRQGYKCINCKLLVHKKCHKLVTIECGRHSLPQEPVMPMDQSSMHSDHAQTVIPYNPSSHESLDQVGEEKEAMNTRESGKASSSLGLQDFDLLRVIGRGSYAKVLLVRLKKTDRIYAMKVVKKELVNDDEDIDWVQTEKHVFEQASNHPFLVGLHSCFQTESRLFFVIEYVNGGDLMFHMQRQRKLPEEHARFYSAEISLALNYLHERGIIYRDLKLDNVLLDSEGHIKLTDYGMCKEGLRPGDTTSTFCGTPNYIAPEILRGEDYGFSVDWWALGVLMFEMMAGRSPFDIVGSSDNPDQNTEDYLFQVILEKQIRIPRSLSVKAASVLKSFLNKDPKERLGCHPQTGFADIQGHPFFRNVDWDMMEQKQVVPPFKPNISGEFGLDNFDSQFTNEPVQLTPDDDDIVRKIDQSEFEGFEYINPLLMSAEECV
Chain of Death-associated protein kinase 1 (Homo sapiens) (P53355 whole entry, looked up, the tested form may be a part): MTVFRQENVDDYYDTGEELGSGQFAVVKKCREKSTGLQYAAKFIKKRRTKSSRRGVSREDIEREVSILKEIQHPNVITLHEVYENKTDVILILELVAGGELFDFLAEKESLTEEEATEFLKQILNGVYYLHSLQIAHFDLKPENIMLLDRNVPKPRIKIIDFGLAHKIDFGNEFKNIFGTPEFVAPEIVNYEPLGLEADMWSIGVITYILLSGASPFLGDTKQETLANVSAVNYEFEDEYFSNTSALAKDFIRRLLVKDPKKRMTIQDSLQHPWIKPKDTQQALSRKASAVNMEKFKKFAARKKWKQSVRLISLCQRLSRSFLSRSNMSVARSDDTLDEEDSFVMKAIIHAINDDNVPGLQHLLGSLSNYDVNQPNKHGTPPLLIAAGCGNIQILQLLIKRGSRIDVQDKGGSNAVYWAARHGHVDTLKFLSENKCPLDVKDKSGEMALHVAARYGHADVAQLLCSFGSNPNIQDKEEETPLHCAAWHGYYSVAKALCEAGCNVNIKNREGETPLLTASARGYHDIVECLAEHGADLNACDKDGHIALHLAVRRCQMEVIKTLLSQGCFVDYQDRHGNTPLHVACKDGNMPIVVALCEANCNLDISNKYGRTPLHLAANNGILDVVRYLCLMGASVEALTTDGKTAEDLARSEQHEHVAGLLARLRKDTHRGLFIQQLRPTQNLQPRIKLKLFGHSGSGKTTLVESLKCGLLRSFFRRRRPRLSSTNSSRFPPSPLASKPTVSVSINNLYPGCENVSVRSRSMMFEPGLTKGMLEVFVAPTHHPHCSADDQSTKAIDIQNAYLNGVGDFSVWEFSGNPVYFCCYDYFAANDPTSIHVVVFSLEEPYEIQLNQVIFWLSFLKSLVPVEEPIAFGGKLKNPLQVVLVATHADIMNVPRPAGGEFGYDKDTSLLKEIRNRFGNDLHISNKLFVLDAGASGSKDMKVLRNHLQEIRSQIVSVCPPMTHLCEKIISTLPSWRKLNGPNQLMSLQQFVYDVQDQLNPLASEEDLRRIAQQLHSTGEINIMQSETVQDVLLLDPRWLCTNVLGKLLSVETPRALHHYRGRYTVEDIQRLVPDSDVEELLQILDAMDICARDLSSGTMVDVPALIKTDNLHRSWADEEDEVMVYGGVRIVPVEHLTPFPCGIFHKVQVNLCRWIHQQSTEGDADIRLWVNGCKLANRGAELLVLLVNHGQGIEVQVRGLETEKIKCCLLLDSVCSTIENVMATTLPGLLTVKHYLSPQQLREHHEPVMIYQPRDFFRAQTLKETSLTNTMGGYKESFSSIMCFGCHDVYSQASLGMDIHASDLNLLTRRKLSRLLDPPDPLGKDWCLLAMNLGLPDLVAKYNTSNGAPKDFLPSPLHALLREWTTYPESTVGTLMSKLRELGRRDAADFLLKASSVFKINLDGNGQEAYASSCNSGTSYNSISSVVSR

## Cc1ccc(NC(=O)c2ccc(CN(CCN(C)C)C(=O)c3cccnc3)cc2)cc1Nc1nccc(-c2cccnc2)n1
[1]
  Activity: 90%
[2]
  Activity: 96%
[3]
  Activity: 97%
[4]
  Activity: 81%
[5]
  Activity: 86%
[6]
  Activity: 87%
[7]
  Activity: 97%
EOL1
  Activity: Active
[8]
  Activity: 100%
[9]
  Activity: 100%
[10]
  Activity: 97%
[11]
  Activity: 100%
[12]
  Activity: 93%
[13]
  Activity: 4.9%
[14]
  Activity: 82%
[15]
  Activity: 100%
[16]
  Activity: 89%
[17]
  Activity: 86%
[18]
  Activity: 80%
[19]
  Activity: 88%
[20]
  Activity: 78%
